Experimental findings from ChEMBL document CHEMBL1124779, “Synthesis and antitumor activity of 1-[[(dialkylamino)alkyl]amino]-4-methyl-5H-pyrido[4,3-b]benzo[e]- and -benzo[g])indoles. A new class of antineoplastic agents” (1990) are described below.

The test system of assay [1] is L1210. The assay is described as follows: Tested for cytotoxicity in the multiple tumor disk diffusion soft agar assay at the dose of 15 ug/disk against leukemia L1210; range is 450-525. The format is functional, Mus musculus. Put shortly: (§1)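 Soft agar disk diffusion: bottom layer 0.8% noble agar, top layer 0.47% noble agar, both in 1:1 CMRL-Fischer medium with 11% horse serum. Top layer seeded with 5×10^3 L1210 cells or 10^6 solid tumor cells (C38, PO3). Drug applied on a dried 6-mm filter-paper disk. Incubation 7-11 days. Inhibition zone measured by inverted microscope, in units (1 unit = 30 μm).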
A general note: Agar diffusion results depend on both activity and mobility in agar.

Assay [2] deals with L1210. The assay is described as follows: Cytotoxicity in the multiple tumor disk diffusion soft agar assay at the dose of 15 ug/disk against leukemia L1210. The format is functional, Mus musculus. Put shortly: as §1
The test system of assay [3] is P388. The assay is described as follows: In vivo T/C (survival time treated/survival time control x 100) was determined against P388 leukemia cells at 40 mg/Kg. The format is functional, Mus musculus. Put shortly:
(§2)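 B6D2 F1 mice, at least five per group, were inoculated ip on day 0 with 10^6 viable P388 cells (25 mL/kg). Compounds were dissolved in distilled water and given ip (25 mL/kg) daily on days 1–4. Mortality was checked daily, with necropsy of dead animals. T/C×100 was median survival, treated versus control. Survivors beyond 50 days counted as cured and were excluded from the median.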

For assay [4], the system named is P388. The assay can be described thus: In vitro cytotoxicity was determined against P388 leukemia cells. The format is functional. Particulars: Mus musculus, read-out: ID50 (the source's name). Put shortly: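 P388 cells in exponential growth, RPMI 1640 with 2 mM glutamine, 10 μM 2-mercaptoethanol and 10% FCS, 5% CO2, 37 °C. Cells at 10^5 cells/mL. Drugs in distilled water added on day 0. Cells counted by Coulter counter after 96 h. ID50 (μg/mL, 50% inhibition of proliferation) estimated by regression of concentration/response data.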

The nature of assay [5]: Cytotoxicity in the multiple tumor disk diffusion soft agar assay at the dose of 15 ug/disk against solid tumor C38. The format is functional, Mus musculus. Put shortly: as §1
Assay [6] in a line: Cytotoxicity in the multiple tumor disk diffusion soft agar assay at the dose of 15 ug/disk against solid tumor PO3. The format is functional, Mus musculus. The procedure, abridged: as §1
Assay [7] concerns L1210. The assay can be described thus: Tested for cytotoxicity in the multiple tumor disk diffusion soft agar assay at the dose of 15 ug/disk against leukemia L1210. It is filed as functional, Mus musculus. Put shortly:
as §1

Assay [8] relates to P388. The assay is described as follows: In vivo T/C (survival time treated/survival time control x 100) was determined against P388 leukemia cells at 20 mg/Kg. The format is functional, Mus musculus. Put shortly:
as §2

Assay [9] in a line: Tested for cytotoxicity in the multiple tumor disk diffusion soft agar assay at the dose of 15 ug/disk against solid tumor PO3; range is 300-450. The format is functional, Mus musculus. Put shortly:
as §1

Assay [10] has as its system L1210. The assay can be described thus: In vivo T/C (survival time treated/survival time control x 100) was determined against L1210 leukemia cells at 40 mg/Kg. The format is functional, Mus musculus. The procedure, abridged:
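B6D2 F1 mice, at least five per group, were inoculated ip on day 0 with 10^5 viable L1210 cells (25 mL/kg). Compounds were dissolved in distilled water and given ip (25 mL/kg) on days 1–4. Deaths were checked daily, with necropsy to separate tumor from toxic death. T/C×100 was median survival of treated over controls. Mice surviving over 50 days counted as cured and were excluded from the median.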

The test system of assay [11] is P388. The assay can be described thus: In vivo T/C (survival time treated/survival time control x 100) was determined against P388 leukemia cells at 10 mg/Kg. It is filed as functional, Mus musculus. Put shortly:
as §2

The nature of assay [12]: Tested for cytotoxicity in the multiple tumor disk diffusion soft agar assay at the dose of 15 ug/disk against solid tumor C38; U = 32 uM. It is filed as functional, Mus musculus. Put shortly: as §1
Assay [13] in a line: Tested for cytotoxicity in the multiple tumor disk diffusion soft agar assay at the dose of 15 ug/disk against solid tumor PO3; U = […]. The format is functional, Mus musculus. The procedure, abridged: as §1
The test system of assay [14] is L1210. The assay is described as follows: Tested for cytotoxicity in the multiple tumor disk diffusion soft agar assay at the dose of 15 ug/disk against leukemia L1210; range is 500-580. The format is functional, Mus musculus. Put shortly: as §1
In assay [15] the test system is L1210. The assay can be described thus: Tested for cytotoxicity in the multiple tumor disk diffusion soft agar assay at the dose of 15 ug/disk against leukemia L1210; U = 32 uM. The format is functional, Mus musculus. Put shortly: as §1
In assay [16] the test system is L1210. The assay is described as follows: Tested for cytotoxicity in the multiple tumor disk diffusion soft agar assay at the dose of 15 ug/disk against leukemia L1210; range is 290-350. It is filed as functional, Mus musculus. Put shortly:
as §1

Assay [17] in a line: Tested for cytotoxicity in the multiple tumor disk diffusion soft agar assay at the dose of 15 ug/disk against solid tumor PO3; range is 430-480. The format is functional, Mus musculus.
For assay [18], the system named is L1210. The assay is described as follows: Tested for cytotoxicity in the multiple tumor disk diffusion soft agar assay at the dose of 15 ug/disk against leukemia L1210; range is 420-525. The format is functional, Mus musculus. Put shortly:
as §1

Assay [19] is described as follows: Tested for the change in body weight between day1 and 7 for murine solid tumor model B16 early stage that is subcutaneously implanted by the intravenous treatment at the dose of 5 mg/kg in 1-4 schedule. It is filed as functional, Mus musculus. Put shortly: (§3)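 sc implant of 1 mm³ tumor fragment. MA 16/C in C3H mice, B16 in C57BL/6 mice, C26 in CD2F1 mice; 10 per group. iv dosing on days 1-4 at 10 mL/kg. Mice weighed daily. Killed day 14 (C26) or day 15 (MA 16/C, B16) and tumors weighed. T/C×100 from median tumor weight, treated vs control. Body weight change taken from day 1 to 7.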

Assay [20] in a line: Tested for medium tumor weight of treated /control animals x 100 (% T/C) for murine solid tumor model B16 early stage that is subcutaneously implanted by the intravenous treatment at the dose of 5 mg/kg in 1-4 schedule. The format is functional, Mus musculus. The procedure, abridged:
as §3

For assay [21], the system named is Mus musculus. The assay is described as follows: Tested for medium tumor weight of treated /control animals x 100 (% T/C) for murine solid tumor model C26 early stage that is subcutaneously implanted by the intravenous treatment at the dose of 10 mg/kg in 1-4 schedule. The format is functional. The procedure, abridged:
as §3

For assay [22], the system named is Mus musculus. The assay is described as follows: Tested for the change in body weight between day1 and 7 for murine solid tumor model C26 early stage that is subcutaneously implanted by the intravenous treatment at the dose of 10 mg/kg in 1-4 schedule. The format is functional. The procedure, abridged: as §3
In assay [23] the test system is Mus musculus. The assay is described as follows: Tested for the change in body weight between day1 and 7 for murine solid tumor model MA 16/C early stage that is subcutaneously implanted by the intravenous treatment at the dose of 5 mg/kg in 1-4 schedule. It is filed as functional. The procedure, abridged:
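Mice given sc 1 mm³ tumor fragment: C26 in CD2F1 mice, MA 16/C in C3H mice (tumors passaged in strain of origin), 10 per group. Drug given iv days 1–4 at 10 mL/kg. Animals weighed daily and watched for toxicity. Body-weight change taken from day 1 to day 7. Killed day 14 (C26) or 15 (MA 16/C).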

In assay [24] the test system is Mus musculus. The assay is described as follows: Tested for medium tumor weight of treated /control animals x 100 (% T/C) for murine solid tumor model MA 16/C early stage that is subcutaneously implanted by the intravenous treatment at the dose of 5 mg/kg in 1-4 schedule. The format is functional. The procedure, abridged: as §3

Values after ≈ are worked out from the molar mass of the structure shown.

For `COc1ccc2c(ccc3[nH]c4c(C)cnc(NCC(C)CN(C)C)c4c32)c1` (stereo not drawn), the Cytotoxicity was 450 U in assay [1], 425 U in assay [2], 425 U in assay [5] and 375 U in [6]. Moreover, the “T/C x100” value in [3] is listed as 151. For the same compound, the IC50 in assay [4] stood at 0.55 µg/mL (≈ 1.46 µM).
For the compound `Cc1c[nH]c(NCCCN(C)C)c2c3ccc4c(O)cccc4c3nc1-2`, the Cytotoxicity in [7] is 500 U; in [2], 450 U; in [5], 400 U; in assay [9] it was 300 U. Besides, the “T/C x100” value in [8] stood at 169. Further, the IC50 in assay [4] amounted to 0.05 µg/mL (≈ 0.143 µM).
With `CCN(CC)CCCNc1[nH]cc(C)c2nc3ccc4cc(OC)ccc4c3c1-2`, the figures for the “T/C x100” value in assay [10] and in [3] were 112 and 189, respectively. Besides, the IC50 in assay [4] came to 1 µg/mL (≈ 2.56 µM).
With `Cc1cnc(NCCCN(C)C)c2c3ccc4ccccc4c3n(C)c12`, the Cytotoxicity in assay [2] was 450 U; in assay [12], 480 U; in assay [13] it was 325 U; in [14], 500 U. In addition, in [11], the “T/C x100” value came out at 119. Moreover, the IC50 in [4] was 0.375 µg/mL (≈ 1.08 µM).
For the compound `COc1cccc2c1ccc1c3c(NCCCN(C)C)ncc(C)c3n(C)c21`, the Cytotoxicity in assay [15] came out at 375 U; in assay [16], 290 U; in [12], 675 U; in assay [13] it was 275 U. Also, in assay [3], the “T/C x100” value turned out to be 130. For the same compound, the IC50 in assay [4] worked out at 0.75 µg/mL (≈ 1.99 µM).
On to `CCN(CC)CCCNc1ncc(C)c2c1c1ccc3c(O)cccc3c1n2C`, for which the Cytotoxicity in [15] was determined as 500 U; in assay [7], 450 U; in assay [12] it was 730 U; in assay [17], 430 U. Also, the “T/C x100” value in assay [11] is recorded as 160. Also, the IC50 in assay [4] was determined as 0.05 µg/mL (≈ 0.128 µM).
Regarding `CCN(CC)CCCNc1ncc(C)c2[nH]c3ccc4ccccc4c3c12`, the Cytotoxicity is on record as 420 U in assay [18] and 525 U in [5]. Further, the “T/C x100” value in [3] turned out to be 149. The IC50 in assay [4] amounted to 0.18 µg/mL (≈ 0.499 µM).
Usually T/C stands for the result in the treated group divided by that in the control group, in per cent. On to `CCN(CC)CCCNc1nccc2c(C)c3[nH]c4ccncc4c3cc12` [PAZELLIPTINE], for which the results for the Change in weight in [19], in [22] and in assay [23] were -0.5 g, -1.5 g and -1.5 g, respectively. Moreover, the T/C in assay [20] was determined as 10%; in assay [21], 10%; in assay [24], 45%.
